System: MS2 coat protein
Test: apparent Kd, MS2 coat protein; higher = weaker binding; RNA-MaP array; FMN 200 µM where present
Outline: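 Designs were transcribed by stalled E. coli RNA polymerase on Illumina sequencing-chip clusters. They were titrated with SNAP-549-labelled MS2 coat protein from 0.7 or 1.5 nM, doubling to 3 µM, in 100 mM Tris-HCl pH 7.5, 80 mM KCl, 4 mM MgCl2, BSA, DTT, yeast tRNA and Tween-20, without and then with constant ligand. The apparent Kd is the median of filtered per-cluster fits after normalisation of green signal to red-channel RNA signal and control-cluster median Fmax.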

[1] = designed as: OFF switch for flavin mononucleotide, no ligand
[2] = ligand present: flavin mononucleotide, designed as: OFF switch for flavin mononucleotide
[3] = designed as: ON switch for flavin mononucleotide, no ligand
[4] = ligand present: flavin mononucleotide, designed as: ON switch for flavin mononucleotide

Sequence	apparent Kd [1]	apparent Kd [2]	apparent Kd [3]	apparent Kd [4]
GAUUAGCUUGGAGGAUAUGGUACGGGCAGCUAACCAGAAGGCCAAGAACAUGAGGAUCACCCAUGUGCCGUUGGCCAUGGGAGG	37.1 nM	13.2 nM	–	–
CGCACUUAGCGAGGAUAUGUUAAACAUGAGGAUCACCCAUGUGAUUUAGUAUCAAUUUUAGUGAAACAGAAGGCGCUUAGUGCG	17.6 nM	14.9 nM	–	–
AACUCUGAGAAGGAUAUUCAAUGGGAAACGAUGGAAGAAGGUUUCACAUGAGGAUCACCCAUGUCGAAUAGUGA	71.9 nM	63.9 nM	–	–
AUUAUUGGCUAAGGAUAUGGAUACAUGAGGAUCACCCAUGUAUAAUUUGUGAUCAUAUAAAUGAUCCAGAAGGUAGCUGUUUAU	81.6 nM	220 nM	–	–
GUAGCUAUCGGAGGAUAUUCAUACCGGAAACGGACAUGAGGAUCACCCAUGUGGCGAAAGCCUUGGGAGAAGGCUGAUAGCUAC	–	–	257 nM	7.37 nM
UUAUGUUUACAAGGAUAUCAAUUAUUUAUACUUCCUACAUGAGGAUCACCCAUGUUUUUAUAUUUUGAGAAGGUGUAAUGUCGG	–	–	38.5 nM	35.4 nM
UGUAUAUAGGCAGGAUAUACAUGAAUAUAUAUGAUGUAGUAUGAUGUAACAUGAGGAUCACCCAUGUAGAAGGGCCAAUAUAUA	40.8 nM	135 nM	–	–
AUCGGUCCGUAGAAGGGUGACAUGAGGAUCACCCAUGUGCCGUGGGCAUUUAUGCCUCCACGGCCACAGGAUAUACGGAGUUGA	–	–	54 nM	36.8 nM
GGUUGUCAAAGACAACCAUAACGAACAUGAGGAUCACCCAUGUAGGAUAUGCUUCUCAAAGAGAAGCAGAAGGACAUGUGUCUU	31.8 nM	177 nM	–	–
UGUACGGACAUGAGGAUCACCCAUGUAACCAAGCAGUUGGUACAGGAUAUCGCUUAAUAACUAAGCGAGAAGGGUGGUUCUGCA	–	–	32.5 nM	63.4 nM
UCGGCGCGAGGAUAUACGUUUGCUUUUUUGGGUCGUUGCGUACAUGAGGAUCACCCAUGUAGAAGGCGCGCCGC	27.4 nM	187 nM	–	–
AACCACGUUAGAUUAAGCGUGACAUGAGGAUCACCCAUGUGUCAGGAUAUACAUGGGCGGGCCCAGUAGAAGGGACUUAAUAGC	–	–	146 nM	91 nM
UACCACCGCACGGACACGUCGAGUCAGGAUAUACAUGAGGAUCACCCAUGUGAAGGCCGGUUCAUGUAGAAGGGACAGGCGUUG	49.8 nM	100 nM	–	–
GCACUGGAUGUAGGAUAUCAGGACGAUAAGUCCUGAGAAGGACAUGAGGAUCACCCAUGUAAACCUCACCAGUGCUAUAAUAUA	15.5 nM	21.1 nM	–	–
AAUUAAUUAAUUAAUAUACAUGAGGAUCACCCAUGUAAGAUCAAGGAUAUCAGCUCGAAUAGAGCUGAGAAGGUGAUCACAUGU	–	–	533 nM	674 nM
CCCGGCGUGACGCUACACCGAGAGCAGGAUAUUCCGCCGUGAUCUACAUGAGGAUCACCCAUGUGGAAGAAGGGCUACACAAAA	8.94 nM	37.5 nM	–	–
GAAUCGAAAAUACGAGCAUGUACACAGGAUAUCCCGUGACAUGAGGAUCACCCAUGUAACACAUUGGAGAAGGGUGUUCACGUA	–	–	153 nM	14.8 nM
GCCUAUUCGUGCAGUUAAGGAGCUCAGGAUAUCGCAAUAACAUGAGGAUCACCCAUGUCCGAAUACGAGAAGGGAGGUCCGACG	–	–	140 nM	13.9 nM
UUAAUUAAUUAAUUAUACAUGAGGAUCACCCAUGUAAGUGAUCAGGAUAUCAGCUCGAAUAGAGCUGAGAAGGGAUACAUGAAU	–	–	144 nM	118 nM
AAAUCCUACGAAGGAUAUACAAACAUGAGGAUCACCCAUGUGUCUUUCGUGUAACUGGAAUUCGGGUAGAAGGUCGUAGACAUA	17 nM	22.6 nM	–	–
CUUAUUAAACAAGGAUAUCAUUUGUGUACAAGUUUUACAUGAGGAUCACCCAUGUUAAAUGGUUUUGAGAAGGUGUUUAGAACU	–	–	58.4 nM	31.5 nM
CCAUGGCUGUAAGGAUAUCUCUGACAAAGUCAGAGAGAAGGUACAUGAGGAUCACCCAUGUGAGGAAAACCACAUUUGCCAUGG	9.46 nM	15.7 nM	–	–
AUCAGCUCGUCAGGAUAUACGUCACUGCUUCGGCAGUGUAUUAAGAUCACAUGAGGAUCACCCAUGUAGAAGGGACGAGCUGAU	21.7 nM	226 nM	–	–
CGAUAGGACAGAGGAUAUGCCGAUAGGAUCUACUAUCGAAGAAUCCUCACAUGAGGAUCACCCAUGUAGAAGGCUGUCCUAUCU	7.9 nM	38.1 nM	–	–

Sequence	apparent Kd [1]	apparent Kd [2]	apparent Kd [3]	apparent Kd [4]
AUGUUACAUGAGGAUCACCCAUGUGAGGAUAUGUGUACCGGUAAAAAAGUGUCUGGCCACAGAAGGCAUUUGGA	29.4 nM	33 nM	–	–
GACUGAUUACAGAAGGUGUUUGACAUGAGGAUCACCCAUGUGUUAUUCAGUUUCAUUGAAUUUAACAAGGAUAUGUAUAUAUCA	–	–	220 nM	101 nM
CAAUUUAUAACAGGAUAUGUAUUACAAAAGUUAAUAGAAGGGUUUAAUACAUGAGGAUCACCCAUGUCAUGUGUCAUAAUUACC	36.7 nM	29.6 nM	–	–
GAGUGACAUGAGGAUCACCCAUGUGAGGAUAUCGGACGGACCUAGUUAGCUUCCGCCGCGAGAAGGCACAUCGG	121 nM	45.8 nM	–	–
AGAGCCUCGUGAGGAUAUACAUGAGGAUCACCCAUGUAAAUGAAAGAUACGUCGAAACGACGAAUGUAGAAGGCACGAGGCUCA	17.8 nM	65.9 nM	–	–
AUACAUCUUCGAGGAUAUCGGUGAUAAAUUUUACGAGAAGGCGAUGAAAGAUAUAAUCUUAUAUACAUGAGGAUCACCCAUGUU	–	–	26 nM	24.1 nM
AAAAAGCGAGGAUAUACAUAGCUAAGACGUGUGAGCGAAAAACAUGAGGAUCACCCAUGUAGAAGGCGCAAAAA	18 nM	17.9 nM	–	–
CUCUUUAGUCAGGAUAUCGUGAGGCUAAUUAUACGAGAAGGGACGACAUGAGGAUCACCCAUGUGGUCUUAGAG	17.4 nM	32.1 nM	–	–
AUUAUUUAUAGUUAUUGGUAAUUGACAGAAGGUGAAAGUGUCACAUGAGGAUCACCCAUGUUCUUCAAGGAUAUGUUGGUAUAC	–	–	88.3 nM	14 nM
AACAGACAUGAGGAUCACCCAUGUAGAAUUAUGGGAGGAUAUACAAAGACGAGAGUCAGAGUAGAAGGCCUAGGAC	–	–	46.5 nM	29.9 nM
CGGGCUGCCAGAGGAUAAUGGACAUGAGGAUCACCCAUGUGUCAGGAUAUGGGUUUCACAUGGACUCAGAAGGGACCAGCCCAA	–	–	101 nM	24.9 nM
AAAUAAAGCAGUGUAUUAAGAUAACAUGAGGAUCACCCAUGUAGAAGGCUCGAGCAAAAUGCUCGAGAGGAUAUACAACACUGC	5.04 nM	9.55 nM	–	–
GGUACUCAAAGAGUACUGAGUCGAACAUGAGGAUCACCCAUGUAGGAUAUGCGAGUUUUGAAUUUGCAGAAGGACAUUUUUAGC	8.88 nM	9.59 nM	–	–
GGUGUGGCAUGAGGAUAUGGUCAGCUUUGCUGACCAGAAGGCAUGUCAAUAGACAUGAGGAUCACCCAUGUAGUUAACACACCA	–	–	557 nM	42.4 nM
AAAUUUAACGAAGGAUAUGGUUACAUGAGGAUCACCCAUGUAUAUUUUGUGAUCUUGUUAAAGUACCAGAAGGUCGUAUACAUA	173 nM	400 nM	–	–
GCUGCAAAUGAGAAGGCGAUCAUGAAACAUGAUCGAGGAUAUCAUGUUUACAUGAGGAUCACCCAUGUAUGGGUAUAUUGCAGC	–	–	707 nM	14.3 nM
AGAUAACAUGAGGAUCACCCAUGUGAGGAUAUUUACUCAAGAGCUUCGGCUCUCAGGUGAAGAAGGCACAAUGA	55.9 nM	83.4 nM	–	–
UUGUUGUAUGUAGGAUAUGCAUAUUAUUAUUGUGCAGAAGGACAUGAGGAUCACCCAUGUAUAUUAUUAUUAUAUAUUAUAUAU	35.3 nM	54.3 nM	–	–
GACUUGCGCACAGGAUAUCCACGGAGCGGACGUGGAGAAGGGUGACAUGAGGAUCACCCAUGUACGUAAGUCUGGAUCACUCCC	–	–	108 nM	33.1 nM
CGCAAUAUACAGAAGGAGUUAUUUAGAGGUUUACUAGGAUAUGUUCACAUGAGGAUCACCCAUGUCAUAUGGAGUUUUAUUGCG	9.25 nM	8.33 nM	–	–
GAGUUUACGUUUGACACUUAGCGAGAGGAUAUGGAAAACAAGACAUGAGGAUCACCCAUGUACUAUCAGAAGGCUCGAGUACGA	–	–	8.92 nM	5.69 nM
GCCAUCGUAUGAGGAUAUGGCACCGAAACGGUGCCAGAAGGCAUGUCAAUAGACAUGAGGAUCACCCAUGUUUUAUCGAUGGCA	–	–	89.7 nM	23.5 nM
CGUGCUUAUGUAGGAUAUGGUUAUCUAUGUCUAGUUACUAGACAUAGAUAACCAGAAGGACAUGAGGAUCACCCAUGUUGCACG	8.28 nM	15.5 nM	–	–

Source: the EternaBench riboswitch data
